Screening data: PubChem, Sanford-Burnham Center for Chemical Genomics
PPC-1+TRAIL kill: compounds killing PPC-1 cancer cells with TRAIL present, primary screen, TRAIL potentiator project, ATPLite luminescence, uHTS; PPC-1 cells + TRAIL, ATPLite viability luminescence; cell killing (% activity), % at 4 µM or 5 µM; 0.41% of 220,000 active; AID 1443, 2008;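 active = cell killing above 50% in the first pass at 4 µM, then a duplicate retest at 5 µM averaging 50% or more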;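 also: plate controls were cells with TRAIL plus DMSO for no effect and medium-only wells lacking cells for full effect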
FLuc inh counter: firefly luciferase enzyme inhibitors, primary screen, artefact control for luciferase-based inhibitor screens, biochemical, luminescence, ATPLite | Luciferin 4-monooxygenase (Photinus pyralis), P08659 | 10 min | inhibition, % at 10 µM | 1.5% of 200,000 active | AID 1006, 2008;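 active = inhibition above about 50% when tested at 10 µM, limit read from the data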
Target sequence (P08659 whole entry, looked up): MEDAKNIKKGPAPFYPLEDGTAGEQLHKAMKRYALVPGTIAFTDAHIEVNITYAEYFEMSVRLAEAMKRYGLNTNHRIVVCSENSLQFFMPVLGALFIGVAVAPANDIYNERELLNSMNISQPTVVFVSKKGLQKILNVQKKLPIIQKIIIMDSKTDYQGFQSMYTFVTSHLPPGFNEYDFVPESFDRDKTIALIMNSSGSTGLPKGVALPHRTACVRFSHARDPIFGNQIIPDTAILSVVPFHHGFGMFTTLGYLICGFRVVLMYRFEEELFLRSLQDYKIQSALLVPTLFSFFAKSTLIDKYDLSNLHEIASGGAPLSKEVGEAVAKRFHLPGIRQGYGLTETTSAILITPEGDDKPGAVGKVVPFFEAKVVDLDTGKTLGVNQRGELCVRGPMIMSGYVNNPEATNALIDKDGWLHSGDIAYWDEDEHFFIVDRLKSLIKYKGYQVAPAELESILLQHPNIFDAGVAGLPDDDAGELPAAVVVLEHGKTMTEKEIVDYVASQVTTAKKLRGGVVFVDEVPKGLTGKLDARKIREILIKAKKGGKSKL
C8 TRAIL sens: viability loss with TRAIL in NB7+C8 cells, primary screen, TRAIL sensitizer project, cell-based, ATPlite luminescence; inhibition (viability loss, TRAIL sensitization), % at 10 µM; 1% of 360,000 active;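 active = compounds causing at least 50% loss of cell viability in the single-dose screen, relative to plate controls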
FLuc stim CS: FLuc activators, initial screening, artefact control for FLuc-dependent activation tests, biochemical, ATPlite luminescence; 200,000 tested, under 10 active; ATPlite luciferase biochemical, 10 min; 0 = ATP-free wells, 1 = DMSO control; activation factor at 10 µM;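 active = luciferase activation factor, scaled between plate controls, of at least 2 with compound at 10 µM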
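Assay system – cell-free luciferase reagent · Medium – PBS-based ATP solution · Dosing – test compounds dosed from 2 mM stocks in 100% DMSO · Timing – 10 min, room temperature · Technique – light output (luminescence) · Measure – luminescence gain marking luciferase activators · Controls – No-ATP low control, compound-free enzyme-plus-ATP high control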
* marks the source's active call; other numbers are inactive results. An excerpt weighted towards active compounds, which were near 1.5% of everything screened.

How did CC(C)(C)c1ccc(C(=O)O/N=C(\N)c2ccccc2)cc1 do in these assays?
C8 TRAIL sens: 93*

Results for O=C(NCc1ccccc1)c1c(Cl)nc(Cl)c(Cl)c1Cl ?
C8 TRAIL sens: 94*

How did Clc1ccc(-c2cn3nc4c(nc3n2)CCCC4)cc1 do in these assays?
PPC-1+TRAIL kill: 4; FLuc inh counter: 59*; C8 TRAIL sens: 29; FLuc stim CS: 0.4

What do the screens show for `Cc1ccc2nc(/C(C#N)=C\c3ccc(N4CCOCC4)o3)[nH]c2c1`?
PPC-1+TRAIL kill: 15; FLuc inh counter: 62*; C8 TRAIL sens: 32; FLuc stim CS: 0.4

How did Brc1ccc(-c2cn3ccccc3n2)cc1 do in these assays?
PPC-1+TRAIL kill: 30; C8 TRAIL sens: 47*

How did Nc1ncnc2c(C3OC(CO)C(O)C3O)scc12 (stereo unspecified) do in these assays?
C8 TRAIL sens: 57*

Results for Cc1ccc2nsnc2c1NC(=O)c1sc2ccccc2c1Cl ?
PPC-1+TRAIL kill: 7; FLuc inh counter: 0; C8 TRAIL sens: 11; FLuc stim CS: 1

What do the screens show for `CSc1ccc(S(=O)(=O)NCC(=O)OCC(=O)N(C)Cc2ccccc2)cc1[N+](=O)[O-]`?
C8 TRAIL sens: -6

Results for CCOC(=O)c1sc(=S)n(-c2ccc(OC)cc2)c1C ?
PPC-1+TRAIL kill: 12; C8 TRAIL sens: 16

Results for CCN(CC)S(=O)(=O)c1ccc(C)c(NC(=O)COC(=O)CNC(=O)c2ccc(C(C)(C)C)cc2)c1 ?
PPC-1+TRAIL kill: 18; FLuc inh counter: 81*; C8 TRAIL sens: -4; FLuc stim CS: 0.2

What do the screens show for `COC(=O)c1sc(NC(=S)NC(=O)c2ccc(F)cc2)nc1C`?
PPC-1+TRAIL kill: 10; FLuc inh counter: 9; FLuc stim CS: 0.9

What do the screens show for `Cc1cc(C)n2nc(CNS(=O)(=O)c3ccc(F)c(C)c3)nc2n1`?
C8 TRAIL sens: -9

How did Cc1oc(-c2ccc3c(c2)OCCO3)cc1C(=O)NCC(=O)O do in these assays?
FLuc inh counter: 32; C8 TRAIL sens: 1; FLuc stim CS: 0.7

Results for O=C(c1ccccc1)c1ncc[nH]1 ?
C8 TRAIL sens: 0

Results for NC(=O)c1sc2nc3c(cc2c1N)CCC3 ?
PPC-1+TRAIL kill: 4; FLuc inh counter: 23; C8 TRAIL sens: 18; FLuc stim CS: 0.8

What do the screens show for `Clc1ccc(/C=N/NC2=Nc3cccc4cccc2c34)cc1`?
PPC-1+TRAIL kill: 20; FLuc inh counter: 28; C8 TRAIL sens: 17; FLuc stim CS: 0.7

How did NCc1ccc(-c2nc3ccccc3o2)cc1 do in these assays?
PPC-1+TRAIL kill: 19; FLuc inh counter: 4; FLuc stim CS: 1

Results for c1ccc(-c2noc(COc3ccc4c(c3)OCO4)n2)cc1 ?
PPC-1+TRAIL kill: 26; FLuc inh counter: 14; C8 TRAIL sens: 3; FLuc stim CS: 0.9

What do the screens show for `Cc1ccc(NC2C(=O)NC(=O)NC2=O)cc1`?
C8 TRAIL sens: -15

Results for CCN(CC)c1ccc(/C=C2/C(=O)c3ccc(C(=O)O)cc3C2=O)cc1 ?
PPC-1+TRAIL kill: 8; FLuc inh counter: 92*; C8 TRAIL sens: 17; FLuc stim CS: 0.1

Results for COc1ccc(C/C(N)=N/OC(=O)c2cccs2)cc1 ?
PPC-1+TRAIL kill: -16; FLuc inh counter: 0; C8 TRAIL sens: -3; FLuc stim CS: 1

Results for Oc1ccc(/C=C/c2cc(O)cc(O)c2)cc1 ?
PPC-1+TRAIL kill: 32; FLuc inh counter: 80*; C8 TRAIL sens: 39; FLuc stim CS: 0.2

Results for C=CC[C@H](CC(=O)OC(C)(C)C)C(=O)OC[C@H]1CCCN1C(=O)[C@H](CC=C)CC(=O)NCCO ?
C8 TRAIL sens: 4

How did Cc1nnc(Cc2ccccc2)c2n[nH]c(C)c12 do in these assays?
C8 TRAIL sens: -6

How did CC(=O)n1cc(N(C(=O)CCl)c2ccc(C)cc2)c2ccccc21 do in these assays?
PPC-1+TRAIL kill: 38; C8 TRAIL sens: 95*

How did COC(=O)Cc1c(C)nc2nc(-c3ccccc3)[nH]n2c1=O do in these assays?
PPC-1+TRAIL kill: 16; FLuc inh counter: 6; C8 TRAIL sens: 1; FLuc stim CS: 0.9

Results for Nc1ccc(N=Nc2ccccc2O)c(N)c1 ?
C8 TRAIL sens: 16

How did COc1ccc(OCC(=O)O/N=C(\N)Cc2cccs2)cc1 do in these assays?
PPC-1+TRAIL kill: 19; FLuc inh counter: -1; C8 TRAIL sens: 0; FLuc stim CS: 1

How did COc1cc(/C=N/O)ccc1OCc1ccc(Cl)cc1 do in these assays?
PPC-1+TRAIL kill: 4; FLuc inh counter: 43; FLuc stim CS: 0.6

What do the screens show for `COc1ccccc1N1CCN(Cc2ccc(OC)c(OC)c2OC)CC1`?
PPC-1+TRAIL kill: 37; FLuc inh counter: -5; C8 TRAIL sens: 7; FLuc stim CS: 1

How did CC(=O)N1CCN(c2ccc(NC(=O)c3ccc([N+](=O)[O-])o3)cc2Cl)CC1 do in these assays?
C8 TRAIL sens: 30

What do the screens show for `C#CCN(C[C@@H]1[C@@H](OC(=O)NCCCCCC)[C@@H](OC(=O)NCCCCCC)Cn2c(=O)ccc(=O)n21)S(=O)(=O)c1ccc(C)cc1`?
C8 TRAIL sens: 89*

Results for Cc1ccc(-c2nnc(-c3ccccc3)o2)cc1 ?
PPC-1+TRAIL kill: 16; FLuc inh counter: 67*; C8 TRAIL sens: 41; FLuc stim CS: 0.3

Results for COc1ccc(/C=C/C(=O)C2C(=O)C=C(C)OC2=O)cc1O (stereo unspecified) ?
PPC-1+TRAIL kill: 25; FLuc inh counter: 83*; C8 TRAIL sens: 45; FLuc stim CS: 0.2

Results for CCC(=O)N1CCN(c2ccc(NC(=O)c3cc4ccccc4o3)cc2Cl)CC1 ?
PPC-1+TRAIL kill: 25; FLuc inh counter: -4; C8 TRAIL sens: 61*; FLuc stim CS: 1

Results for CC(C)c1ccc(-n2cnn(-c3ncccc3[N+](=O)[O-])c2=O)cc1 ?
PPC-1+TRAIL kill: 26; FLuc inh counter: 54*; C8 TRAIL sens: 23; FLuc stim CS: 0.5

How did Cc1ccccc1NC(=O)CSc1nnc(Cc2ccccc2)c(=O)n1N do in these assays?
C8 TRAIL sens: -4

Results for O=C(Nc1nc2ccc(Cl)cc2s1)c1cccc(N2C(=O)CCC2=O)c1 ?
C8 TRAIL sens: 38

What do the screens show for `Cc1cccc(/C=C2/Sc3ccc(C(=O)NCCN4CCCC4)cc3NC2=O)c1`?
C8 TRAIL sens: 22

Results for CCOc1ccc(N2C(=O)C(C)CNC2=S)cc1 (stereo unspecified) ?
C8 TRAIL sens: -3

Results for COC(=O)C1=C(C(=O)OC)[C@@H]2N(Cc3ccccc3)c3ccccc3[C@@]23C[C@@H](C(=O)OC)N(C(=O)c2cccs2)C3=N1 ?
PPC-1+TRAIL kill: 5; C8 TRAIL sens: 54*

Results for COc1cccc(/C=C2/Sc3ccc(C(=O)NCCN4CCCCCC4)cc3NC2=O)c1 ?
C8 TRAIL sens: 75*

How did NC(=O)c1ccccc1N/C=C/C(=O)c1cccs1 do in these assays?
PPC-1+TRAIL kill: 30; FLuc inh counter: 85*; C8 TRAIL sens: 58*; FLuc stim CS: 0.2

How did CCC(=O)Nc1ccc(NC(=O)c2ccco2)cc1 do in these assays?
PPC-1+TRAIL kill: 29; FLuc inh counter: 38; C8 TRAIL sens: 57*; FLuc stim CS: 0.6

What do the screens show for `Cn1cnnc1SCc1ccc(C(=O)N/N=C/c2cccs2)cc1`?
PPC-1+TRAIL kill: 23; FLuc inh counter: 65*; C8 TRAIL sens: 28; FLuc stim CS: 0.4
